According to PMC10376460 (European Journal of Endocrinology, 2023):
Several values for one entry are separate records, joined by “and”; a condition that tells them apart may be missing. Equal values may be shown once. Entries after “also recorded” stand apart in the source; their conditions may differ.

How the values were obtained:
human AKR1C3 = target: T1, human AKR1C3 (Homo sapiens, UniProt P42330); test: Biochemical enzyme assay: coumberol formation from coumberone; conditions: read-out: IC50, inhibition of human AKR1C3 activity; coumberone 0.3 µmol/L (Km)
T1 sequence (P42330 1-323): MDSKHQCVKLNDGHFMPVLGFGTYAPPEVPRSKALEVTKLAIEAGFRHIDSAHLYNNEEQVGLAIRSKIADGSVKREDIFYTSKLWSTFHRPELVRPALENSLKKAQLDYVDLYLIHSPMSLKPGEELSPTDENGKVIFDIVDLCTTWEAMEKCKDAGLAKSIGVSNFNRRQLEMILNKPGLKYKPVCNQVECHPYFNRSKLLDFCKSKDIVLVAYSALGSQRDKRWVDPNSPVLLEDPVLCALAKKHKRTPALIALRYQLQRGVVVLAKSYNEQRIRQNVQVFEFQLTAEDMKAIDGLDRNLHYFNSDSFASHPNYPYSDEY

postmenopausal women [1] = test: Steroid assay; type: in vivo, human; conditions: 30 mg QD to 60 mg BID for 14 days
Procedure, shortened: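 Postmenopausal women received test compound QD or BID, or placebo, for 14 days with 5-day follow-up. A commercial validated multiplex LC-MS/MS kit quantified 17 serum steroids at 0-48 h after dosing on day −1, day 1 and day 14, plus predose samples. Fold change was the ratio to the last pre-dose value of the period. Values below LLOQ were excluded.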

premenopausal women [2] = test: Steroid assay; type: in vivo, human
Procedure, shortened: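 Premenopausal women, pretreatment cycle versus 28-day treatment with 60 mg QD or BID. A validated multiplex LC-MS/MS kit measured 17 serum steroids at 3- to 4-day visits, E3G-triggered visits, first bleeding days and end of treatment. LH-peak-adjusted AUCs were taken from day −5 to +10 per cycle. Cycles were compared with 90% CI and Bonferroni–Holm-adjusted P values, and values below LLOQ were excluded.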

premenopausal women [3] = test: Ovarian function assessment; type: in vivo, human; conditions: 60 mg QD or BID 28 d
Procedure, shortened: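 Open-label, intraindividual comparison in 18 premenopausal women: a pretreatment cycle, then oral test compound 60 mg QD or BID for 28 days. Assessments were transvaginal ultrasound (follicle diameter, endometrial thickness), Hoogland scoring of ovarian activity, and a bleeding pattern from daily self-rated maximum bleeding intensity. FSH and LH were sampled at 3- to 4-day visits, with extra visits on urinary E3G rises.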

[4] = test system: healthy premenopausal and postmenopausal women; test: Eicosanoid; type: in vivo, human; conditions: systemic measurements
Procedure, shortened: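 Plasma from postmenopausal (part A) and premenopausal (part B) women on the test compound. Eicosanoids, including prostaglandins, and polyunsaturated fatty acids were measured together by a published LC-MS/MS method. Part B sampling was at 3- to 4-day visits.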

[5] = Plasma pharmacokinetics, part A; type: in vivo, human
Procedure, shortened: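 Postmenopausal women, randomized, double-blind, placebo-controlled (7 active, 2 placebo per step). A single dose was given, then after a 14-28 day washout 3, 30 or 90 mg QD or 60 mg BID for 14 days. Plasma parent and metabolite M-7 were sampled predose to 336 h, plus periodic predose troughs. Noncompartmental parameters, accumulation and linearity indices were derived, and steady state was judged from mean Ctrough.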

[6] = Plasma pharmacokinetics, part B; type: in vivo, human; conditions: premenopausal women
Procedure, shortened: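 Premenopausal women received open-label oral test compound 60 mg QD or BID for 28 days. Plasma parent and metabolite M-7 concentrations were measured. Standard noncompartmental multiple-dose PK parameters were calculated from concentration-time data.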

postmenopausal women [7] = test: Safety assessments; type: in vivo, human
Procedure, shortened: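 Safety covered adverse event reports, vital signs, ECGs, hematology, serum chemistry including liver function tests (transaminases, alkaline phosphatase) and urinalysis. Total serum bilirubin was followed during and after dosing against an ULN of 1.23 mg/dL. Placebo recipients were pooled, with descriptive statistics.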

AKR1C1 = conditions: concentrations up to 10 µM; cited from earlier work
AKR1C2 = conditions: concentrations up to 10 µM; cited from earlier work
AKR1C4 = conditions: concentrations up to 10 µM; cited from earlier work
[8] = test system: organic anion transporting polypeptide (OATP) 1B1/3 transporters; conditions: in vitro; cited from earlier work
[9] = test system: premenopausal women with endometriosis; conditions: phase 2 study; cited from earlier work
[10] = LH-peak-adjusted AUC, 60 mg once or twice daily 28 d
[11] = serum, LH-peak-adjusted (day −5 to +10), 60 mg once or twice daily 28 d
[12] = treatment vs pretreatment cycle, 60 mg once or twice daily 28 d

For `CN(CCC(=O)O)C(=O)c1ccc2c(c1)CC[C@@H]1[C@@H]2CC[C@]2(C)C(c3cncc(F)c3)=CC[C@@H]12` [BAY1128688], the IC50 (human AKR1C3) was 1.4 nM, the “serum concentrations of androsterone” value (postmenopausal women [1]) was “increased in a dose-dependent manner” and the “changes in serum E2 (17β-estradiol) concentrations” value (premenopausal women [2]; 60 mg QD or BID 28 d) was “no concomitant changes; also recorded: no systematic changes”. The “changes in serum progesterone concentrations” value (premenopausal women [2]; 60 mg QD or BID 28 d) was “no concomitant changes; also recorded: no systematic changes”, the “serum testosterone, treatment cycle vs pretreatment cycle” value (premenopausal women [2]; 60 mg QD or BID 28 d) was “slightly decrease” and the “11-Deoxycorticosterone: X-fold change from baseline, mean” value (premenopausal women [2]; [10]) was 0.88. The “11-Deoxycorticosterone: X-fold change from baseline, median” value (premenopausal women [2]; [10]) was 0.87, the “11-Deoxycortisol: X-fold change from baseline, mean” value (premenopausal women [2]; [10]) was 0.85 and the “11-Deoxycortisol: X-fold change from baseline, median” value (premenopausal women [2]; [10]) was 0.79. For the same compound, the “17alpha-Hydroxyprogesterone: X-fold change from baseline, mean” value (premenopausal women [2]; [10]) was 0.88, the “17alpha-Hydroxyprogesterone: X-fold change from baseline, median” value (premenopausal women [2]; [10]) was 0.87 and the “Aldosterone: X-fold change from baseline, mean” value (premenopausal women [2]; [10]) was 1.05. The “Aldosterone: X-fold change from baseline, median” value (premenopausal women [2]; [10]) was 0.94, the “Androstenedione: X-fold change from baseline, mean” value (premenopausal women [2]; [10]) was 0.99 and the “Androstenedione: X-fold change from baseline, median” value (premenopausal women [2]; [10]) was 0.98. For the same compound, the “Androsterone: X-fold change from baseline, mean” value (premenopausal women [2]; [10]) was 2.95, the “Androsterone: X-fold change from baseline, median” value (premenopausal women [2]; [10]) was 2.42 and the “Corticosterone: X-fold change from baseline, mean” value (premenopausal women [2]; [10]) was 0.98. The “Corticosterone: X-fold change from baseline, median” value (premenopausal women [2]; [10]) was 0.95, the “Cortisol: X-fold change from baseline, mean” value (premenopausal women [2]; [10]) was 0.95 and the “Cortisol: X-fold change from baseline, median” value (premenopausal women [2]; [10]) was 0.92. The “Cortisone: X-fold change from baseline, mean” value (premenopausal women [2]; [10]) was 0.94, the “Cortisone: X-fold change from baseline, median” value (premenopausal women [2]; [10]) was 0.92 and the “Dehydroepiandrosterone sulfate: X-fold change from baseline, mean” value (premenopausal women [2]; [10]) was 1.11. For the same compound, the “Dehydroepiandrosterone sulfate: X-fold change from baseline, median” value (premenopausal women [2]; [10]) was 1.12, the “Dehydroepiandrosterone: X-fold change from baseline, mean” value (premenopausal women [2]; [10]) was 0.83 and the “Dehydroepiandrosterone: X-fold change from baseline, median” value (premenopausal women [2]; [10]) was 0.78. For the same compound, the “Dihydrotestosterone: X-fold change from baseline, mean” value (premenopausal women [2]; [10]) was 1.52, the “Dihydrotestosterone: X-fold change from baseline, median” value (premenopausal women [2]; [10]) was 1.53 and the “Estradiol: X-fold change from baseline, mean” value (premenopausal women [2]; [10]) was 1.06. For the same compound, the “Estradiol: X-fold change from baseline, median” value (premenopausal women [2]; [10]) was 1.12, the “Estrone: X-fold change from baseline, mean” value (premenopausal women [2]; [10]) was 1.05 and the “Estrone: X-fold change from baseline, median” value (premenopausal women [2]; [10]) was 1.08. For the same compound, the “Etiocholanolone: X-fold change from baseline, mean” value (premenopausal women [2]; [10]) was 1.96, the “Etiocholanolone: X-fold change from baseline, median” value (premenopausal women [2]; [10]) was 1.70 and the “Progesterone: X-fold change from baseline, mean” value (premenopausal women [2]; [10]) was 0.84. The “Progesterone: X-fold change from baseline, median” value (premenopausal women [2]; [10]) was 0.90, the “Testosterone: X-fold change from baseline, mean” value (premenopausal women [2]; [10]) was 0.86 and the “Testosterone: X-fold change from baseline, median” value (premenopausal women [2]; [10]) was 0.87. For the same compound, the “11-Deoxycorticosterone: Treatment period AUC” value (premenopausal women [2]; [11]) was 1.61 nmol/day, the “11-Deoxycortisol: Treatment period AUC” value (premenopausal women [2]; [11]) was 4.84 nmol/day and the “17alpha-Hydroxyprogesterone: Treatment period AUC” value (premenopausal women [2]; [11]) was 42.5 nmol/day. For the same compound, the “Aldosterone: Treatment period AUC” value (premenopausal women [2]; [11]) was 3.17 nmol/day, the “Androstenedione: Treatment period AUC” value (premenopausal women [2]; [11]) was 51.1 nmol/day and the “Androsterone: Treatment period AUC” value (premenopausal women [2]; [11]) was 20.6 nmol/day. For the same compound, the “Corticosterone: Treatment period AUC” value (premenopausal women [2]; [11]) was 90.6 nmol/day, the “Cortisol: Treatment period AUC” value (premenopausal women [2]; [11]) was 4102 nmol/day and the “Cortisone: Treatment period AUC” value (premenopausal women [2]; [11]) was 859 nmol/day. For the same compound, the “Dehydroepiandrosterone sulfate: Treatment period AUC” value (premenopausal women [2]; [11]) was 69 510 nmol/d, the “Dehydroepiandrosterone: Treatment period AUC” value (premenopausal women [2]; [11]) was 130 nmol/day and the “Dihydrotestosterone: Treatment period AUC” value (premenopausal women [2]; [11]) was 10.2 nmol/day. For the same compound, the “Estradiol: Treatment period AUC” value (premenopausal women [2]; [11]) was 7.29 nmol/day, the “Estrone: Treatment period AUC” value (premenopausal women [2]; [11]) was 4.02 nmol/day and the “Etiocholanolone: Treatment period AUC” value (premenopausal women [2]; [11]) was 7.01 nmol/day. For the same compound, the “Progesterone: Treatment period AUC” value (premenopausal women [2]; [11]) was 213 nmol/day, the “Testosterone: Treatment period AUC” value (premenopausal women [2]; [11]) was 9.45 nmol/day and the “androsterone on-treatment value, maximum” value (premenopausal women [2]; serum, 60 mg QD or BID) was 6.36 nmol/L. For the same compound, the “11-Deoxycorticosterone: AUC difference (mixed linear model)” value (premenopausal women [2]; [12]) was -0.308 nmol/day, the “11-Deoxycortisol: AUC difference (mixed linear model)” value (premenopausal women [2]; [12]) was -0.953 nmol/day and the “17alpha-Hydroxyprogesterone: AUC difference (mixed linear model)” value (premenopausal women [2]; [12]) was -5.20 nmol/day. For the same compound, the “Aldosterone: AUC difference (mixed linear model)” value (premenopausal women [2]; [12]) was 0.0041 nmol/day, the “Androstenedione: AUC difference (mixed linear model)” value (premenopausal women [2]; [12]) was -0.312 nmol/day and the “Androsterone: AUC difference (mixed linear model)” value (premenopausal women [2]; [12]) was 13.5 nmol/day. The “Corticosterone: AUC difference (mixed linear model)” value (premenopausal women [2]; [12]) was -17.7 nmol/day, the “Cortisol: AUC difference (mixed linear model)” value (premenopausal women [2]; [12]) was -407 nmol/day and the “Cortisone: AUC difference (mixed linear model)” value (premenopausal women [2]; [12]) was -55.6 nmol/day. For the same compound, the “Dehydroepiandrosterone sulfate: AUC difference (mixed linear model)” value (premenopausal women [2]; [12]) was 9524 nmol/day, the “Dehydroepiandrosterone: AUC difference (mixed linear model)” value (premenopausal women [2]; [12]) was -23.3 nmol/day and the “Dihydrotestosterone: AUC difference (mixed linear model)” value (premenopausal women [2]; [12]) was 3.49 nmol/day. The “Estradiol: AUC difference (mixed linear model)” value (premenopausal women [2]; [12]) was 0.343 nmol/day, the “Estrone: AUC difference (mixed linear model)” value (premenopausal women [2]; [12]) was 0.139 nmol/day and the “Etiocholanolone: AUC difference (mixed linear model)” value (premenopausal women [2]; [12]) was 3.47 nmol/day. For the same compound, the “Progesterone: AUC difference (mixed linear model)” value (premenopausal women [2]; [12]) was -50.6 nmol/day, the “Testosterone: AUC difference (mixed linear model)” value (premenopausal women [2]; [12]) was -1.43 nmol/day and the “menstrual cyclicity and ovarian function” value (premenopausal women [3]) was “not altered”. The “participants with Hoogland score of 6 (normal ovulation) in treatment cycle” value (premenopausal women [3]) was 14 of 18 and 14/18, the “impact on prostaglandins investigated” value [4] was “no obvious impact” and the “RAAUC (accumulation ratio)” value ([5]; 60 mg BID, geometric mean/%CV) was 2.32. The “time until PK steady-state conditions were reached (mean Ctrough)” value ([5]; all dose groups) was 4 to 8 days, the “multiple-dose PK parameters compared with postmenopausal women” value [6] was “Largely similar” and the “individual maximum increase in total serum bilirubin, fold ULN” value (postmenopausal women [7]; 60 mg BID, day 13) was “around 1.2 fold ULN”. For the same compound, the “individual maximum increase in total serum bilirubin, fold ULN” value (postmenopausal women [7]; 90 mg QD, day 6) was “around 2.3 fold ULN”, the “overall safety and tolerability” value (postmenopausal women [7]; 2 or 4 weeks of treatment, healthy female participants) was “safe and well tolerated” and the “increases in serum bilirubin, fold above the ULN” value (postmenopausal women [7]; all participants except two) was “below 1.50 fold”. The “changes in liver enzymes (transaminases; alkaline phosphatase)” value (postmenopausal women [7]; any of the participants, parts A and B) was “no concomitant changes”, the “inhibition of AKR1C1” value (AKR1C1) was “no inhibition” and the “inhibition of AKR1C2” value (AKR1C2) was “no inhibition”. The “inhibition of AKR1C4” value (AKR1C4) was “no inhibition”, the “inhibition of OATP 1B1/3 transporters” value [8] was “inhibitor” and the “finding that terminated development” value [9] was “hepatotoxicity”.
